Data as given in ChEMBL document CHEMBL3872223, “Synthetic, enzyme kinetic, and protein crystallographic studies of C-β-d-glucopyranosyl pyrroles and imidazoles reveal and explain low nanomolar inhibition of human liver glycogen phosphorylase” (Eur J Med Chem, 2016).
The source made the active and inactive calls. The rule behind the calls is not given here.

Experiments:
[1] = molecular target: T1, Glycogen phosphorylase, muscle form (Oryctolagus cuniculus, UniProt P00489); test: Inhibition of rabbit muscle glycogen phosphorylase-b assessed as release of inorganic phosphate from glucose-1-phosphate in presence of AMP and glycogen
T1 sequence (P00489 whole entry): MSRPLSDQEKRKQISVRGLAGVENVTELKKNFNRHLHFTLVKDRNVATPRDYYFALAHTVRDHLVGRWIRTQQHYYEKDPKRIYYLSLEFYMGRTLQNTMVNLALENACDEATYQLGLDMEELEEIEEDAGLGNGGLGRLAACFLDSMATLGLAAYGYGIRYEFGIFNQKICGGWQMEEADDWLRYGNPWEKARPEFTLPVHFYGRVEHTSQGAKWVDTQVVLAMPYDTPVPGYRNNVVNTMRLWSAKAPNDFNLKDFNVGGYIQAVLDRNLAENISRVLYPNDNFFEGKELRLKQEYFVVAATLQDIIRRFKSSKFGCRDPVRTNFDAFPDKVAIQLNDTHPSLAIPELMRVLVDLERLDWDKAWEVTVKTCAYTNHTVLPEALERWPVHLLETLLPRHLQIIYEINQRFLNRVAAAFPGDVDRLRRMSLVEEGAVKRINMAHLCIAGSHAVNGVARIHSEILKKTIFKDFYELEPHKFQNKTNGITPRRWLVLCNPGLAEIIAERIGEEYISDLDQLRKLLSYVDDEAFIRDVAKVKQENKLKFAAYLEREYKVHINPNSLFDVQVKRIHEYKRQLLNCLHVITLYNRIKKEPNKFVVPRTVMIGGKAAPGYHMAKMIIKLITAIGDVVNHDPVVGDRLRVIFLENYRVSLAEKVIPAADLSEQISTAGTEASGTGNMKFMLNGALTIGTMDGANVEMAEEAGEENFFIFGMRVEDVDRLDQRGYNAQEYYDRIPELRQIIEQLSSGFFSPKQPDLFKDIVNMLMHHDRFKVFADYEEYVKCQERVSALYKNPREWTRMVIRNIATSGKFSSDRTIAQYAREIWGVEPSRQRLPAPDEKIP
How it was run: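 Isolated rabbit skeletal muscle GPb was assayed in 30 mM imidazole/HCl pH 6.8 with 60 mM KCl, 0.6 mM EDTA and 0.6 mM DTT. […] Initial velocities were derived from pseudo-first order rate constants.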

[2] = molecular target: T1, Glycogen phosphorylase, muscle form; test: Competitive inhibition of rabbit muscle glycogen phosphorylase-b in presence of varying glucose-1-phosphate levels and AMP
[3] = molecular target: T2, Glycogen phosphorylase, liver form (Homo sapiens, UniProt P06737); test: (§1) Competitive inhibition of His6-tagged human liver glycogen phosphorylase-a expressed in Escherichia coli BL21 Gold (DE3) assessed as release of inorganic phosphate using varying levels of glucose-1-phosphate and constant concentration of AMP and glycogen measured after 1 min by Dixon plot method
T2 sequence (P06737 whole entry): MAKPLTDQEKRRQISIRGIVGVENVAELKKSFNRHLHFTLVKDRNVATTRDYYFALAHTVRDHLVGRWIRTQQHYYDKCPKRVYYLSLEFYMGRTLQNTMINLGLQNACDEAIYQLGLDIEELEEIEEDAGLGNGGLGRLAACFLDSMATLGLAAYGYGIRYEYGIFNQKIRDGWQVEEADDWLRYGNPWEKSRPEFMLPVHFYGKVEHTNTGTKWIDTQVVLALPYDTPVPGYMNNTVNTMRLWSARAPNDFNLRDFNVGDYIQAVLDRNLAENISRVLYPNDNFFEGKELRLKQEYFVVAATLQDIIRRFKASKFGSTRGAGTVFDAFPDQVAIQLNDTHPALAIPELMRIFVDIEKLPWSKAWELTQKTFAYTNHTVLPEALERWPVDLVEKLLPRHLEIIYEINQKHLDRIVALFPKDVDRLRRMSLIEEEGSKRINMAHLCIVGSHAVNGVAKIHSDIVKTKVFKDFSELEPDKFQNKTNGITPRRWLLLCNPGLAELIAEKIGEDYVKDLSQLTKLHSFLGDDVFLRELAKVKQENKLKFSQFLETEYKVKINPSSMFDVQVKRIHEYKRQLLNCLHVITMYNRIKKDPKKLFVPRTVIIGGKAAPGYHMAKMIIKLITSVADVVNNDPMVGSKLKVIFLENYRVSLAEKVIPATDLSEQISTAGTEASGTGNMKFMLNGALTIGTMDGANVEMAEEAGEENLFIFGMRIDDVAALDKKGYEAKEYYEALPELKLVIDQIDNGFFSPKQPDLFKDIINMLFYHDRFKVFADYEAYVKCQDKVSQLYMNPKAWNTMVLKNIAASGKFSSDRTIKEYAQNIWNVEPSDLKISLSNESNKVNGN

[4] = molecular target: T1, Glycogen phosphorylase, muscle form; test: Competitive inhibition of rabbit muscle glycogen phosphorylase-a assessed as release of inorganic phosphate using varying levels of glucose-1-phosphate and constant concentration of AMP and glycogen measured after 1 min by Dixon plot method
How it was run: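 Rabbit muscle GPa was made by phosphorylating rmGPb with a truncated catalytic γ subunit of rabbit muscle phosphorylase kinase. It was assayed in 30 mM imidazole/HCl pH 6.8 containing 60 mM KCl, 0.6 mM EDTA, 0.6 mM DTT and 0.2% w/v glycogen, with Glc-1-P and inhibitor both varied. Initial velocities were calculated from pseudo-first order rate constants.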

[5] = molecular target: T3, Glycogen phosphorylase, liver form (Homo sapiens) (UniProt P06737); test: as §1, with “Lineweaver-Burk” for “Dixon”; assay type: tissue-based
T3 sequence (whole entry): T2 sequence (P06737 whole entry)

Row | Compound | IC50 [1] [µM] | Ki [2] [µM] | Ki [3] [µM] | Ki [4] [µM] | inhibition [5]
1 | O=C1CNC(=S)N1 [THIOHYDANTOIN] |  | 5.1 |  |  | 
2 | OC[C@H]1O[C@@H](c2nc(-c3ccc4ccccc4c3)c[nH]2)[C@H](O)[C@@H](O)[C@@H]1O |  |  | 0.026 | 0.065 | Active

Now from value to compound:

Row | IC50 [1] [µM] | Ki [2] [µM] | Ki [3] [µM] | Ki [4] [µM] | inhibition [5] | Compound
3 | 625 |  |  |  |  | OC[C@H]1O[C@@H](c2cc3ccccc3[nH]2)[C@H](O)[C@@H](O)[C@@H]1O
4 |  |  | 0.156 | 0.226 | Active | OC[C@H]1O[C@@H](c2nc(-c3ccccc3)c[nH]2)[C@H](O)[C@@H](O)[C@@H]1O
5 |  |  | 4280 |  |  | OC[C@H]1O[C@H](O)[C@H](O)[C@@H](O)[C@@H]1O
